Measurements published in the RNAGym collection of RNA variant scans (doi:10.1038/s41586-018-0170-7).

B1: tRNA (parent)
chain: GUUCCGUUGGCGUAAUGGUAACGCGUCUCCCUCCUAAGGAGAAGACUGCGGGUUCGAGUCCCGUACGGAACG

Variants of: B1
Assay: yeast fitness, log relative to wild type (ln ratio); higher = fitter; tRNA-Arg(CCU), competitive growth, 37 C, 1 M NaCl
Outline: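 Fitness is the natural log of a genotype's generation count divided by that of the wild type. A combinatorial library of tRNA-Arg(CCU) variants sat on a HIS3 centromeric plasmid in BY4742 lacking the chromosomal gene, from two independent transformations. Pools grew 4 generations in SC-HIS at 30 °C, then ~6.5 generations (~26.5 h) in SC-HIS 1M NaCl at 37 °C, with three outputs per input. Generations came from OD-scaled log2 output/input frequency, inverse-variance weighted across replicates, with variants counted by 125 bp paired-end Illumina sequencing.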

In order of falling “yeast fitness (ln)” value:
1. U2C A43C C46U C66A  0.0909
2. G1A C46U C66A  0.0129
3. G1A U2C G6A C46U C66U A70G C71U  0.0112
4. U2G A43C C46U A70U  0.00593
5. G6U C46U C66A  0.00404
6. A43C  0.000879
7. G6A C46U C66U A70U  -0.00103
8. G6U C27U C46U C66A  -0.00348
9. C46U A70G  -0.00475
10. U2G G6A C27U C46U C66U A70U  -0.01
11. U2G  -0.0125
12. C46U A69G A70G  -0.0172
13. G6A C66U A70U  -0.0184
14. G1A U2C G6U C27U A43C C46U C66A A70G C71U  -0.0221
15. G6U C66A C71U  -0.0261
16. G1A U2G C27U A70U C71U  -0.0262
17. G1A U2G  -0.0263
18. G1A C46U A70U  -0.0349
19. G6U C66U  -0.0366
20. U2G C46U C66A A69G A70G  -0.0404
21. G1A G6U C46U C66A A69G C71U  -0.041
22. G1A U2C G6A C27U C46U  -0.0428
23. U2C G6A C27U C66A A70U  -0.0448
24. G1A U2C G6A C27U C46U A70G  -0.0476
25. G6U A43C C46U C66A C71U  -0.0527
26. G1A U2G C27U C46U  -0.0532
27. G1A U2C A69G A70G  -0.0537
28. U2C A43C C66A A70G  -0.0552
29. U2C G6A C27U A43C C46U C66U A70U  -0.0567
30. U2G G6A C27U A43C C46U  -0.0569
31. U2G C27U C66A  -0.0584
32. U2C G6U C66U A70G C71U  -0.0593
33. U2C G6U C71U  -0.0615
34. U2C G6A A43C C46U A69G A70U  -0.0634
35. G1A U2C G6A C27U C46U A70U  -0.0702
36. C46U C66A C71U  -0.0724
37. U2G C27U A70U C71U  -0.0745
38. U2C C27U A43C C71U  -0.0796
39. G1A G6U C66A A69G A70U  -0.0798
40. G1A U2G A70G  -0.0928
41. G1A U2G C66A C71U  -0.0937
42. U2C G6A C66A A70U  -0.094
43. U2G C27U C46U C66A A70G  -0.0963
44. U2G C27U C66U A70U  -0.0967
45. U2C G6U A43C C66A C71U  -0.0984
46. A43C C46U C66A A69G A70G C71U  -0.103
47. G1A C46U C66U A70G  -0.104
48. G1A U2G A69G  -0.104
49. U2C C27U A43C C46U C66A A70G C71U  -0.105
50. U2G G6U C66A C71U  -0.108
51. G1A G6A C66U  -0.113
52. G6U C27U A43C C46U C66A A70G  -0.123
53. G1A C27U C66A  -0.123
54. U2G C27U A43C C46U C66A  -0.124
55. G1A U2C G6U A43C C46U A69G A70G  -0.126
56. G1A U2C C27U C46U A70U  -0.127
57. G1A U2G C46U A69G  -0.13
58. U2G G6U C46U C66A A69G A70G  -0.13
59. U2C G6U C27U C46U C66U A70U  -0.132
60. G1A G6A C27U C46U C66U A69G C71U  -0.132
61. G1A U2C A43C C46U C66A A70U C71U  -0.134
62. U2C C27U A43C C66U A70U  -0.135
63. G1A U2G A43C C46U C66U A70U  -0.141
64. G6A A43C A70U  -0.143
65. G1A G6A C27U C46U C66A A69G A70G C71U  -0.145
66. U2G G6U C27U A43C C46U A69G A70U  -0.147
67. G1A U2G G6U C27U C46U C66A A70G  -0.148
68. G1A U2C C27U C46U C66A A70U C71U  -0.15
69. G1A U2C A43C A69G A70G  -0.151
70. U2C G6U C27U A43C C46U A70U  -0.151
71. U2G G6A A43C C66A A69G A70G C71U  -0.154
72. U2C G6U A43C C46U C66A A69G A70U  -0.162
73. U2C G6A C27U A70G  -0.167
74. U2G G6U C27U C46U C66A A70G C71U  -0.168
75. U2G G6A A43C C46U A69G A70G  -0.169
76. G1A U2G A43C A69G A70G  -0.172
77. G1A C27U A43C C46U C66U A70U  -0.173
78. G1A U2G G6A A43C C46U C66U C71U  -0.177
79. U2C C27U C46U C66A A70G C71U  -0.181
80. U2G G6A C46U A69G  -0.183
81. U2C G6A C46U A69G A70U C71U  -0.183
82. U2C G6U C27U C46U C66U C71U  -0.183
83. G1A G6U C46U A70U C71U  -0.185
84. U2G G6A C27U C66A  -0.186
85. U2G G6A A43C C66U A70G C71U  -0.186
86. U2G A43C C46U C66A A69G A70G  -0.186
87. U2G A69G A70G C71U  -0.191
88. G1A U2C C27U C66U  -0.191
89. G1A A43C C46U C66U A70G C71U  -0.192
90. G6U C27U C46U C66A A69G A70U  -0.196
91. U2C G6U C27U A43C C46U A70G  -0.204
92. C27U C46U A70U C71U  -0.205
93. U2G G6A C27U C46U A70G C71U  -0.207
94. U2C G6U C46U C66A C71U  -0.211
95. U2C G6A C27U C66U  -0.217
96. U2C G6U C27U A43C C71U  -0.23
97. G6A A43C C46U C66U A69G A70G  -0.233
98. G1A A43C C66U A70G  -0.236
99. G6U A43C C46U A69G A70U  -0.236
100. G1A U2G G6A C27U C46U A70G  -0.237
101. U2C G6A C27U A43C A70U C71U  -0.243
102. G1A A43C C66U A69G A70G  -0.243
103. U2G G6A C27U C66A A70U C71U  -0.244
104. G1A U2G C27U C66U C71U  -0.244
105. U2G G6U C27U A69G A70G  -0.246
106. G6U C27U A43C C46U A70G  -0.248
107. G1A U2G G6A C46U C66U A70U  -0.251
108. G1A A43C C66A A69G A70U C71U  -0.257
109. G1A G6U A43C C46U C66A A69G A70G  -0.258
110. U2G G6U C46U C66A A70G C71U  -0.26
111. U2C G6U C27U C66A A70U C71U  -0.26
112. G6A C27U A43C C66A A69G A70G C71U  -0.262
113. C27U C66U A69G A70G C71U  -0.262
114. U2G A70G C71U  -0.268
115. U2G C27U A43C C46U C66U A70U  -0.271
116. G1A G6U C27U C66U A70U  -0.274
117. G1A A43C C66A C71U  -0.275
118. G1A G6U A43C A69G C71U  -0.28
119. U2C G6A C27U A43C C46U C66U A69G C71U  -0.281
120. G6U A69G A70G C71U  -0.282
121. G6A C27U A43C C46U C66A A69G A70G C71U  -0.292
122. G6U C66U A69G A70G C71U  -0.293
123. U2C G6A C46U C66U A69G  -0.293
124. G1A U2G G6A A69G A70G C71U  -0.298
125. G1A U2C G6U C27U A43C C66A A70G  -0.299
126. G6U C27U A43C C46U C66A C71U  -0.299
127. G1A C27U A43C C46U C66U A70G C71U  -0.299
128. G6U C46U A69G A70U C71U  -0.301
129. G6U C46U C66U A70U C71U  -0.302
130. G1A G6U C27U C66A A69G A70G C71U  -0.31
131. G6U C27U C46U C66U A69G A70G  -0.318
132. G6A C27U A43C C46U C66A C71U  -0.328
133. G6U A43C A69G  -0.328
134. G6A C27U C46U A69G A70U C71U  -0.331
135. G1A U2C C27U A43C C66A A70U C71U  -0.331
136. G1A G6U C27U C46U A69G A70G C71U  -0.335
137. G1A G6U C27U A43C A69G A70G C71U  -0.34
138. U2C C27U A43C C66U A70U C71U  -0.343
139. C27U A43C C66U A69G C71U  -0.344
140. G1A U2G G6A C27U C66U C71U  -0.344
141. U2G C27U A43C C66U A69G A70U  -0.346
142. G1A U2G G6U C46U C66U A69G A70G  -0.347
143. G1A G6A C27U A43C A70G C71U  -0.351
144. G6U C27U A43C C46U A69G A70G C71U  -0.356
145. G1A U2G G6U C27U A43C C46U  -0.363
146. G1A U2G G6U A43C C66U A69G A70G C71U  -0.368
147. C27U A43C C66U A69G A70U C71U  -0.37
148. G6U C27U A43C C46U C66A A70U  -0.382
149. U2G G6A C46U C66U A69G A70U C71U  -0.385
150. G1A G6U A43C C66A A70U C71U  -0.386
151. G6U C46U C66A A69G A70U C71U  -0.418
152. U2C G6A C46U C66U A69G A70U C71U  -0.419
153. U2G G6U C66U A69G A70U C71U  -0.421
154. G1A C27U A43C A70G C71U  -0.426
155. G1A U2G G6U C27U A43C C46U C66U  -0.434
156. G1A U2G G6A C27U A69G A70G C71U  -0.443
157. U2C C27U A43C C66A A69G A70U C71U  -0.443
158. G1A U2G G6A A43C C66U A69G A70U  -0.45
159. G1A U2C C27U A43C C46U C66U A69G A70U C71U  -0.464
160. U2C C27U A43C C46U C66A A69G A70U C71U  -0.472
161. G1A G6A A43C C46U A69G A70U C71U  -0.473
162. G1A G6U C71U  -0.481
163. G1A U2G C66U A70U C71U  -0.486
164. G6A A43C C46U A69G A70U C71U  -0.493
165. G1A C46U C66U A70G C71U  -0.493
166. G1A U2C C27U C66U A69G A70G C71U  -0.585
167. U2G G6A C66U A69G A70U C71U  -0.641
